Compounds with a hit are over-represented: about 2.2% of the library has one in this group of screens.
HKDC1 inhibitor: HKDC1 (human) hexokinase inhibition. 340,000 tested, 0.16% active. AID 493160. Q2TB90. inhibition, % at 20 µM. recombinant HKDC1, G6PDH/diaphorase resazurin coupled fluorescence;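 active means inhibition above about 35% when tested at 20 µM, limit read from the data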;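 further: plate controls were DMSO wells with enzyme for no effect and DMSO wells lacking enzyme for full effect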
Target sequence (Q2TB90 whole entry, looked up): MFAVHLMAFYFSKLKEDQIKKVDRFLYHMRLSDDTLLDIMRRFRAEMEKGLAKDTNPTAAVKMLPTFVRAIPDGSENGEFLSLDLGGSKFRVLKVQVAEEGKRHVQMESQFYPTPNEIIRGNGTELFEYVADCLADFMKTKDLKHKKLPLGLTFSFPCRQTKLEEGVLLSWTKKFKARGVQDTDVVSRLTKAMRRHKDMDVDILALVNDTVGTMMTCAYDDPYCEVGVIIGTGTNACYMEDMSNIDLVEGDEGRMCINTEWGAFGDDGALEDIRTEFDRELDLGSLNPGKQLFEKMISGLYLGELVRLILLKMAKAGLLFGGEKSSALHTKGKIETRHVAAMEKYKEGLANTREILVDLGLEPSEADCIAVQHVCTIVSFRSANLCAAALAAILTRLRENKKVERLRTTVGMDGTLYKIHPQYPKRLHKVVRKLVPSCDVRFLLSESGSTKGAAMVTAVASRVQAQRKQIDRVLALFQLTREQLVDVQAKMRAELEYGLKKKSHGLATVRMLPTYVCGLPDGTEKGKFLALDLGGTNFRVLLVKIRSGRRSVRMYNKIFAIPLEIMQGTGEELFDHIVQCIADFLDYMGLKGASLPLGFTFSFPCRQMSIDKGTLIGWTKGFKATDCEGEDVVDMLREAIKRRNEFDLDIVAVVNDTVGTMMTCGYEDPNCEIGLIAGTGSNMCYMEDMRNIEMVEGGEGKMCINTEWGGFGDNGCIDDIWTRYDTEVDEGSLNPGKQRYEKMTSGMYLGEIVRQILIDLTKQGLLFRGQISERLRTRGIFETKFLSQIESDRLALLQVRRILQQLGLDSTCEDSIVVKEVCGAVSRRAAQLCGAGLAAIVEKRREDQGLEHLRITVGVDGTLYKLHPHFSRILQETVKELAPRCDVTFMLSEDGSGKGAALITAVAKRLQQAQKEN
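Test system: Recombinant HKDC1 (HK5) hexokinase enzyme, produced in-house | Input: HKDC1 at 5 µg/mL | Buffer or medium: Tris pH 8.0 buffer with MgCl2, Tween-20, BSA, BME | Schedule: 90 min reaction incubation at room temperature, dark | Technique: Resazurin-to-resorufin fluorescence via G6PDH and diaphorase coupling, 525/613 nm | Controls: DMSO wells with and without enzyme mix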
PfG6PD inh: PfG6PD (Plasmodium falciparum) enzyme inhibition. PfGluPho enzyme, NADPH resazurin-diaphorase fluorescence. 350,000 tested, 0.78% active. AID 504690. inhibition, % at 20 µM;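 active means inhibition reaching at least a set limit at 20 µM in the primary screen, cut at about 59% in these data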;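 further: 0% = DMSO wells with substrate and 100% = DMSO wells lacking glucose-6-phosphate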
Neddylation inh: cullin neddylation inhibition; TR-FRET cullin neddylation, biochemical; P61081+Q13564; 360,000 tested, 0.58% active; inhibition, % at 25 µM; in the data active means inhibition above about 36%
PfM18AAP inh: PfM18AAP enzyme inhibition | recombinant PfM18AAP, H-Glu-NHMec fluorogenic cleavage | inhibition, % at 7.35 µM | 290,000 tested, 1.2% active;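 active means inhibition above the campaign mean inhibition over all tested compounds plus 3 SD, cut at about 28% in these data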;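 further: 0% = plate median of test compound wells and 100% = 2 mM ZnCl2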
PfG6PD confirm: PfG6PD inhibition, single-dose confirmed; shares compounds with PfG6PD inh; recombinant PfGluPho, NADPH-diaphorase-resazurin fluorescence; inhibition, % at 20 µM; 2,400 tested, 34% active;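 active means inhibition of at least 50% at 20 µM in any single replicate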;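 further: 0% = DMSO with substrate and 100% = DMSO lacking glucose-6-phosphate substrate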
Diaph ctr 10uM: counter-screen for P. falciparum G6PD inhibitors: diaphorase inhibitors, oxidizers; inhibition, % at 20 µM; diaphorase-coupled resazurin reduction, fluorescence, NADPH 10 uM; shares compounds with PfG6PD inh; 820 tested, 39% active;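 active means average inhibition reaching 50% or more with the compound at 20 µM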;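 further: resorufin red fluorescence formed as diaphorase reduces resazurin using NADPH; 0% = DMSO with enzyme and 100% = DMSO without enzyme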
Diaphorase 30uM: diaphorase inhibition or oxidation at 30 uM NADPH; shares compounds with PfG6PD inh; Diaphorase/resazurin coupled assay, resorufin fluorescence; inhibition, % at 20 µM; 820 tested, 29% active; AID 504863;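 active means inhibition averaging 50% or more, tested at 20 µM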;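 further: 0% = DMSO with enzyme and 100% = DMSO wells lacking diaphorase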
Starred values were filed as active, the others as inactive; . = not tested or not shown.

SMILES	HKDC1 inhibitor	PfG6PD inh	Neddylation inh	PfM18AAP inh	PfG6PD confirm	others
COc1cc2c(cc1N)-c1ccc(N)cc1C2	5	54	32	.	.
CC(=O)C(Sc1ncnc2c1nnn2-c1ccc(F)cc1)C(=O)N(C)C (stereo not given)	-6	62*	.	4	19
CC(C)c1ccc(NC(=O)c2ccc(Br)o2)cc1	2	81*	-2	4	31
COc1ccccc1N(C(C)=O)C1=C(Cl)C(=O)c2ccccc2C1=O	.	123*	1	.	115*	Diaph ctr 10uM=92*;Diaphorase 30uM=92*
COc1cccc(C(C(=O)NCc2ccccc2)N2CCN(c3ccccc3F)CC2)c1OC (stereo not given)	.	.	-6	.	.
O=C(COC(=O)CSc1ccc([N+](=O)[O-])cc1)NCCCc1ccccc1	9	66*	-35	-6	-9
CSc1ncccc1C(=O)OCC(=O)Nc1cccc(S(=O)(=O)N2CCOCC2)c1	-3	6	-26	.	.
COc1ccccc1CNc1ccc(N2CCCCC2)cc1	-9	66*	21	8	33
CC(C)C1=CC(=Nc2ccc(S(N)(=O)=O)cc2)C=C(C(C)C)C1=O	17	76*	17	10	36
Cc1ccc2nc(-c3ccccc3)cn2c1	2	79*	39*	-12	40
CN(C)c1ccc(NC(=O)c2cc3c(=O)n4ccccc4nc3n2C)cc1	11	62*	22	-6	8
Cc1cccn2c(=O)c3cc(C(=O)NCC4CCCO4)n(C)c3nc12 (stereo not given)	.	.	.	-9	.
CCOC(=O)c1cc(-c2ccccc2)sc1NC(=O)c1ccc(OC)c(OC)c1	-12	78*	.	22	47
O=C(CSCc1ccc(Cl)cc1)N/N=C/c1ccco1	-3	60*	-9	0	25
Cc1ccc2nc(-c3ccc(SCC(=O)N4CCc5ccccc54)nc3)[nH]c2c1	0	59	-41	0	12
O=C(CSc1ccccn1)N1CCN(C(=O)CSc2ccccn2)CC1	-7	13	-3	.	.
COc1ccc(CN(C)S(=O)(=O)c2nnc(NC(=O)c3ccc(C)cc3)s2)cc1OC	1	88*	-148	-15	70*	Diaph ctr 10uM=39;Diaphorase 30uM=27
COc1ccc(/C=N/n2cnn(Cc3ccccc3Cl)c2=S)cc1OC	-2	22	-4	9	.
CN(C(=O)CN1C(=O)c2cccc(N)c2C1=O)C1CCCCC1	-5	-7	.	.	.
c1ccc(Sc2ccccn2)cc1	-3	1	-28	.	.
CCN(C(=O)COC(=O)CSc1ccc([N+](=O)[O-])cc1)C1CCS(=O)(=O)C1 (stereo not given)	0	60*	-39	4	1
O=S(=O)(c1ccccc1)N1CCN=C1SCc1cccc(Cl)c1	-4	82*	-11	-5	43
CC1CN(CC(=O)Nc2nc(-c3ccc(Cl)cc3)cs2)CC(C)O1 (stereo not given)	-3	22	5	-6	.
COc1ccc(/C=C/c2nc3ccccc3n2Cc2ccccc2OC)cc1	-5	76*	.	1	22
O=C(COc1cccc2ccccc12)Nc1ccc(Cl)cc1C(=O)O	20	75*	22	4	64*	Diaph ctr 10uM=60*;Diaphorase 30uM=48
SMILES	HKDC1 inhibitor	PfG6PD inh	Neddylation inh	PfM18AAP inh	PfG6PD confirm	others
CCC(C)c1ccccc1N=Cc1ccc2c(c1)OCO2 (stereo not given)	0	9	7	2	.
O=S(=O)(c1ccccc1)N1CCN=C1SCc1ccccc1Cl	3	78*	8	2	21
CC(SCC(=O)Nc1ccccc1)c1nc2ccccc2c(=O)[nH]1 (stereo not given)	4	60*	-9	-2	51*	Diaph ctr 10uM=42;Diaphorase 30uM=36
COc1cc(C(=O)O/N=C2\C=CC(=O)C(C)=C2)cc(OC)c1OC	-7	68*	37	-3	49*	Diaph ctr 10uM=89*;Diaphorase 30uM=90*
CCCn1c(SCC(=O)NC2CCC(C)CC2)n[nH]c1=O (stereo not given)	-1	2	-21	.	.
CCCC(=O)Nc1ccc(C(=O)NN=C(C2CC2)C2CC2)cc1	-10	2	4	-1	.
O=C1c2cccnc2C(=O)N1CO	-1	-9	-15	-7	.
C=CCc1cccc(/C=N/NC(=O)c2ccccc2OC)c1O	-8	79*	4	30*	30
COc1cc(NC(C)CCc2ccccc2)cc(OC)c1OC (stereo not given)	16	77*	3	12	79*	Diaph ctr 10uM=8;Diaphorase 30uM=3
CN(C)c1ccc(C(=S)N2CCN(Cc3ccccc3)CC2)cc1	-8	69*	3	55*	46
Cc1ccc(C(=O)c2coc3ccc(O)c(Cl)c23)cc1	5	63*	3	6	27
c1ccc(SSc2ccccn2)nc1	-2	68*	-2	.	58*	Diaph ctr 10uM=-24;Diaphorase 30uM=-27
C=CCc1cccc(/C=N/NC(=O)c2ccccc2Br)c1O	-15	75*	10	18	27
NC(=O)C1CCN(C(=O)NC2CC(=O)N(c3ccc4c(c3)OCCO4)C2)CC1 (stereo not given)	-6	10	5	.	.
Cc1ccc(/C=N/Nc2ccc3c(C(F)(F)F)cc(C(F)(F)F)nc3n2)cc1	-3	4	10	17	.
CCOc1ccccc1/C=N/NC(=O)Cc1csc(Nc2cccc(C(F)(F)F)c2)n1	1	69*	5	2	7
CCc1cc(=O)oc2cc(C)cc(OC(C)C(=O)NC(Cc3c[nH]c4ccc(O)cc34)C(=O)O)c12 (stereo not given)	9	6	33	-8	.
O=C(N/N=C1/CC2C=CCC12)c1cccs1 (stereo not given)	-3	3	-2	-16	.
CC1=CC(=NOC(=O)c2cccc([N+](=O)[O-])c2)C=C(C)C1=O	3	59	-32	3	.
COc1ccc(CN2CCc3ccccc3C2)cc1Br	0	-3	2	-7	.
Cc1ccc(O)c(NC2=C(Cl)C(=O)N(Cc3ccccc3)C2=O)c1	3	85*	-18	23	30
Cc1ccc(Nc2nnc(SCC(=O)c3c(N)n(C4CC4)c(=O)[nH]c3=O)s2)cc1C	-4	64*	7	.	22
O=C(O)c1ccc([N+](=O)[O-])c(CS(=O)(=O)c2ccc(Cl)cc2)c1	9	-6	0	-3	.
COc1ccc(/C=N/NC(=O)c2ccc(-c3ccccc3)cc2)cc1O	-3	0	28	5	.
C/C(=N/NC(=O)c1cc2ccccc2cc1O)c1ccco1	5	26	21	7	.
COc1ccc(C2C(Oc3ccccc3)C(=O)N2c2ccc(C)c(C)c2)cc1OC (stereo not given)	0	81*	-7	-16	23

Source: PubChem
